# Results published in ChEMBL document CHEMBL1149899 (J Med Chem, 2008).
# Columns and labels:
# [1] = Binding affinity to yeast Hsp90 by isothermal titration calorimetry; design: species or system Saccharomyces cerevisiae
# [2] = Inhibition of ATPase activity of yeast Hsp90; design: species or system Saccharomyces cerevisiae
# [3] = Antitumor activity against human BXF 1218L cells; type: functional, cell-based
# Summary of the method: (§1)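 Panel of 38 human solid-tumour cell lines, each tested in a monolayer proliferation assay. Growth inhibition was expressed as IC50 and IC70 values. Testing was run at Oncotest.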
# [4] = Antitumor activity against human BXF T24 cells; type: functional, cell-based; conditions: T-24; summary of the method: as §1
# [5] = Antitumor activity against human CNXF 498NL cells; type: functional, cell-based; summary of the method: as §1
# [6] = test system: SF-268; assay: Antitumor activity against human CNXF SF268 cells; type: functional, cell-based; summary of the method: as §1
# [7] = Antitumor activity against human CXF HCT116 cells; type: functional, cell-based; conditions: HCT-116; summary of the method: as §1
# [8] = Antitumor activity against human CXF HT29 cells; type: functional, cell-based; conditions: HT-29; summary of the method: as §1
# [9] = test system: SW-620; assay: Antitumor activity against human CXF SW620 cells; type: functional, cell-based; summary of the method: as §1
# [10] = Antitumor activity against human GXF 251L cells; type: functional, cell-based; summary of the method: as §1
# [11] = Antitumor activity against human HNXF 536L cells; type: functional, cell-based; summary of the method: as §1
# [12] = Antitumor activity against human OVXF 1619L cells; type: functional, cell-based; summary of the method: as §1
# [13] = Antitumor activity against human LXF 1121L cells; type: functional, cell-based; summary of the method: as §1
# [14] = Antitumor activity against human LXF 289L cells; type: functional, cell-based; summary of the method: as §1
# [15] = Antitumor activity against human LXF 526L cells; type: functional, cell-based; summary of the method: as §1
# [16] = Antitumor activity against human LXF 529L cells; type: functional, cell-based; summary of the method: as §1
# [17] = Antitumor activity against human LXF 629L cells; type: functional, cell-based; summary of the method: as §1
# [18] = Antitumor activity against human LXF H640 cells; type: functional, cell-based; summary of the method: as §1
# [19] = Antitumor activity against human MAXF 401NL cells; type: functional, cell-based; summary of the method: as §1
# [20] = test system: MCF7; assay: Antitumor activity against human MAXF MCF7 cells; type: functional, cell-based; summary of the method: as §1
# [21] = Antitumor activity against human MEXF 276L cells; type: functional, cell-based; conditions: MEXF276L; summary of the method: as §1
# [22] = Antitumor activity against human MEXF 394NL cells; type: functional, cell-based; summary of the method: as §1
# [23] = Antitumor activity against human MEXF 462NL cells; type: functional, cell-based; summary of the method: as §1
# [24] = Antitumor activity against human MEXF 514L cells; type: functional, cell-based; summary of the method: as §1
# [25] = Antitumor activity against human MEXF 520L cells; type: functional, cell-based; summary of the method: as §1
# [26] = Antitumor activity against human OVXF 899L cells; type: functional, cell-based; summary of the method: as §1
# [27] = test system: OVCAR-3; assay: Antitumor activity against human OVCAR-3 cells; type: functional, cell-based; summary of the method: as §1
# [28] = Antitumor activity against human PAXF 165L cells; type: functional, cell-based; summary of the method: as §1
# [29] = Antitumor activity against human PAXF PANC1 cells; type: functional, cell-based; conditions: PANC-1; summary of the method: as §1
# [30] = test system: CWR22R; assay: Antitumor activity against human PRXF 22RV1 cells; type: functional, cell-based; summary of the method: as §1
# [31] = test system: DU-145; assay: Antitumor activity against human PRXF DU145 cells; type: functional, cell-based; summary of the method: as §1
# [32] = Antitumor activity against human PRXF LNCAP cells; type: functional, cell-based; summary of the method: as §1
# [33] = Antitumor activity against human PXF 1752L cells; type: functional, cell-based; summary of the method: as §1
# [34] = Antitumor activity against human RXF 1781L cells; type: functional, cell-based; summary of the method: as §1
# [35] = Antitumor activity against human RXF 393NL cells; type: functional, cell-based; summary of the method: as §1
# [36] = Antitumor activity against human RXF 486L cells; type: functional, cell-based; summary of the method: as §1
# [37] = Antitumor activity against human RXF 944L cells; type: functional, cell-based; summary of the method: as §1
# [38] = test system: UO-31; assay: Antitumor activity against human RXF UO31 cells; type: functional, cell-based; summary of the method: as §1
# [39] = Antitumor activity against human […] 1138L cells; type: functional, cell-based; summary of the method: as §1
# [40] = test system: DU-145; assay: Degradation of ErbB2 in human DU145 cell lysate by Western blot; type: functional, cell-based
# Summary of the method: (§2)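 DU145 prostate cancer cells were exposed to 1 or 10 µM, with time points including 48 and 96 h. Cell lysates were probed by Western blot for ErbB2, cRaf1, Hsp90 and Hsp70.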
# [41] = test system: DU-145; assay: Degradation of cRaf1 in human DU145 cell lysate by Western blot; type: functional, cell-based; summary of the method: as §2
# [42] = test system: DU-145; assay: Antitumor activity against human DU145 tumor xenografted mouse at 10 mg/kg, ip measured on day 31; type: functional; conditions: route intraperitoneal
# [43] = test system: DU-145; assay: Antitumor activity against human DU145 tumor xenografted mouse assessed delay for tumor doubling time at 10 mg/kg, ip; type: functional; conditions: route intraperitoneal
# [44] = test system: DU-145; assay: Antitumor activity against human DU145 tumor xenografted mouse assessed delay for tumor quadrupling time at 10 mg/kg, ip; type: functional; conditions: route intraperitoneal
# [45] = test system: Mus musculus; assay: Toxicity in human DU145 cells xenografted mouse assessed as loss of body weight at 10 mg/kg, ip on day 3; type: organism-based, DU-145; design: dose 10 mg/kg, route intraperitoneal; conditions: in vivo
# [46] = Antitumor activity against human PRXF PC3M cells; type: functional, cell-based; conditions: PC-3M; summary of the method: as §1
smiles,measurement,setting,value
COC1=C2C[C@@H](C)C[C@H](OC)[C@H](O)[C@@H](C)/C=C(\C)[C@H](OC(N)=O)[C@@H](OC)/C=C\C=C(/C)C(=O)NC(=CC1=O)C2=O [GELDANAMYCIN],Kd,[1],1200 nM
same,IC50,[2],7 µM
CO[C@H]1[C@@H](OC)C[C@H](C)[C@@H](OC)C2=CC(=O)C=C(NC(=O)/C(C)=C/C=C\[C@H](C)[C@@H](OC(N)=O)/C(C)=C/[C@@H]1C)C2=O [MACBECIN],IC50,[2],2 µM
same,IC50,[3],< 0.01 µg/mL
same,IC70,[3],< 0.01 µg/mL
same,IC90,[3],37.3 µg/mL
same,IC50,[4],1.6 µg/mL
same,IC70,[4],4.56 µg/mL
same,IC90,[4],35.9 µg/mL
same,IC50,[5],< 0.01 µg/mL
same,IC70,[5],0.857 µg/mL
same,IC90,[5],27.8 µg/mL
same,IC50,[6],0.527 µg/mL
same,IC70,[6],1.97 µg/mL
same,IC90,[6],7.63 µg/mL
same,IC50,[7],0.923 µg/mL
same,IC70,[7],6.06 µg/mL
same,IC90,[7],51.8 µg/mL
same,IC50,[8],< 0.01 µg/mL
same,IC70,[8],0.292 µg/mL
same,IC90,[8],7.2 µg/mL
same,IC50,[9],< 0.01 µg/mL
same,IC70,[9],< 0.01 µg/mL
same,IC90,[9],7.36 µg/mL
same,IC50,[10],3.73 µg/mL
same,IC70,[10],25.1 µg/mL
same,IC90,[10],93.6 µg/mL
same,IC50,[11],1.61 µg/mL
same,IC70,[11],4.22 µg/mL
same,IC90,[11],11 µg/mL
same,IC50,[12],1.56 µg/mL
same,IC70,[12],9.15 µg/mL
same,IC90,[12],> 100 µg/mL
same,IC50,[13],0.048 µg/mL
same,IC70,[13],1 µg/mL
same,IC90,[13],60 µg/mL
same,IC50,[14],27.7 µg/mL
same,IC70,[14],59 µg/mL
same,IC90,[14],125 µg/mL
same,IC50,[15],6.45 µg/mL
same,IC70,[15],41.2 µg/mL
same,IC90,[15],242 µg/mL
same,IC50,[16],8.19 µg/mL
same,IC70,[16],25.6 µg/mL
same,IC90,[16],73 µg/mL
same,IC50,[17],5 ng/mL
same,IC70,[17],30.6 µg/mL
same,IC90,[17],114 µg/mL
same,IC50,[18],2.11 µg/mL
same,IC70,[18],7.33 µg/mL
same,IC90,[18],61.6 µg/mL
same,IC50,[19],< 0.01 µg/mL
same,IC70,[19],< 0.01 µg/mL
same,IC90,[19],< 100 µg/mL
same,IC50,[20],0.158 µg/mL
same,IC70,[20],3.32 µg/mL
same,IC90,[20],79.4 µg/mL
same,IC50,[21],13.9 µg/mL
same,IC70,[21],51.8 µg/mL
same,IC90,[21],193 µg/mL
same,IC50,[22],< 0.01 µg/mL
same,IC70,[22],< 0.01 µg/mL
same,IC90,[22],31.6 µg/mL
same,IC50,[23],0.456 µg/mL
same,IC70,[23],1.97 µg/mL
same,IC90,[23],41.2 µg/mL
same,IC50,[24],7.8 µg/mL
same,IC70,[24],25.7 µg/mL
same,IC90,[24],83.8 µg/mL
same,IC50,[25],9.34 µg/mL
same,IC70,[25],26.4 µg/mL
same,IC90,[25],73.6 µg/mL
same,IC50,[26],16.2 µg/mL
same,IC70,[26],47.2 µg/mL
same,IC90,[26],138 µg/mL
same,IC50,[27],1.24 µg/mL
same,IC70,[27],3.62 µg/mL
same,IC90,[27],10.6 µg/mL
same,IC50,[28],4.16 µg/mL
same,IC70,[28],19.3 µg/mL
same,IC90,[28],> 100 µg/mL
same,IC50,[29],0.577 µg/mL
same,IC70,[29],3.59 µg/mL
same,IC90,[29],139 µg/mL
same,IC50,[30],0.189 µg/mL
same,IC70,[30],1.86 µg/mL
same,IC90,[30],31.6 µg/mL
same,IC50,[31],< 0.01 µg/mL
same,IC70,[31],< 0.01 µg/mL
same,IC90,[31],2.37 µg/mL
same,IC50,[32],8 ng/mL
same,IC70,[32],14.2 µg/mL
same,IC90,[32],> 100 µg/mL
same,IC50,[33],16.6 µg/mL
same,IC70,[33],41.7 µg/mL
same,IC90,[33],105 µg/mL
same,IC50,[34],4.33 µg/mL
same,IC70,[34],25.9 µg/mL
same,IC90,[34],127 µg/mL
same,IC50,[35],0.297 µg/mL
same,IC70,[35],5.18 µg/mL
same,IC90,[35],57.8 µg/mL
same,IC50,[36],6.72 µg/mL
same,IC70,[36],20.5 µg/mL
same,IC90,[36],86.6 µg/mL
same,IC90,[37],10 µg/mL
same,IC50,[38],2.4 µg/mL
same,IC70,[38],4.99 µg/mL
same,IC90,[38],100 µg/mL
same,IC50,[39],3.35 µg/mL
same,IC70,[39],11.1 µg/mL
same,IC90,[39],90.1 µg/mL
same,Activity,[40],Dose-dependent effect
same,Activity,[41],Dose-dependent effect
same,T/C,[42],32.2%
same,Time,[43],2.3 days
same,Time,[44],20.4 days
same,Activity,[45],5.3%
same,IC50,[46],9 ng/mL
same,IC70,[46],1.41 µg/mL
same,IC90,[46],19.9 µg/mL
